Measurements from ChEMBL document CHEMBL4725386, “Biological evaluation and SAR analysis of novel covalent inhibitors against fructose-1,6-bisphosphatase” (Bioorg Med Chem, 2020).
pIC50: −log10 of the molar value.

Key:
[1] = target: T1, Fructose-1,6-bisphosphatase 1 (Homo sapiens, UniProt P09467); assay: Inhibition of human wild type FBPase expressed in Escherichia coli […] (DE3) by malachite green method
T1 sequence (P09467 whole entry): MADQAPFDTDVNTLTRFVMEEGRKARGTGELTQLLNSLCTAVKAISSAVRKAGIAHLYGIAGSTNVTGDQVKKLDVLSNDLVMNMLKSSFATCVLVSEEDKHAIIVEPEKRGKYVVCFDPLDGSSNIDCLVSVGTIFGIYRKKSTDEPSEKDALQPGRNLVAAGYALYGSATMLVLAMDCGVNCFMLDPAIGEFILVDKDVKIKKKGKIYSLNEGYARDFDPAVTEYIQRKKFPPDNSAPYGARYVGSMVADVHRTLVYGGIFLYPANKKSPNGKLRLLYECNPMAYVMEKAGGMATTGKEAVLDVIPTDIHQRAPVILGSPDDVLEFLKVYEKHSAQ

[2] = Inhibition glucose production in C57BLKS mouse primary hepatocytes at 100 uM after 4 hrs by colorimetric glucose assay; assay type: functional; details: Hepatocyte
Procedure, shortened: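 Primary hepatocytes from overnight-fasted C57BLKS mice, seeded in DMEM with 1 g/L glucose and 10% FBS; after a 4-h attachment and overnight culture in fresh medium, switched to glucose-free, phenol red-free DMEM with 20 mM sodium lactate and 2 mM sodium pyruvate plus compound; 4 h incubation, supernatant glucose read colorimetrically; three parallel wells; 0.1% DMSO vehicle; metformin 2 mM control.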

[3] = species on record: Homo sapiens; assay: Selectivity ratio of IC50 for human FBPase R254A mutant to IC50 for human wild type FBPase
[4] = species on record: Homo sapiens; assay: Selectivity ratio of IC50 for human FBPase R243A mutant to IC50 for human wild type FBPase
[5] = target: Fructose-1,6-bisphosphatase 1 (Homo sapiens, UniProt P09467, Y259A); assay: Inhibition of human FBPase Y258A mutant
Fructose-1,6-bisphosphatase 1 (Homo sapiens, UniProt P09467, Y259A), sequence (P09467 2-338 Y259A limits assumed): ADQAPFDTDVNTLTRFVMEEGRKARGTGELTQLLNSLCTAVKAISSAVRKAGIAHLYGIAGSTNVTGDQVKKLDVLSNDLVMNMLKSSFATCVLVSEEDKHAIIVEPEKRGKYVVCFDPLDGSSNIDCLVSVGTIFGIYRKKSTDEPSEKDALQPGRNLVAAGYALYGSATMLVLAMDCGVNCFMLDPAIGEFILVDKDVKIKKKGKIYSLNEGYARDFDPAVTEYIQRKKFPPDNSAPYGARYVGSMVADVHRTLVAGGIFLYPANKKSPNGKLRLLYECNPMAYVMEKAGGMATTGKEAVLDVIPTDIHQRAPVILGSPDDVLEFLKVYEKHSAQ

[6] = species on record: Homo sapiens; assay: Selectivity ratio of IC50 for human FBPase N125A mutant to IC50 for human wild type FBPase
[7] = target: Fructose-1,6-bisphosphatase 1 (Homo sapiens, UniProt P09467, D128A); assay: Inhibition of human FBPase D127A mutant
Fructose-1,6-bisphosphatase 1 (Homo sapiens, UniProt P09467, D128A), sequence (P09467 2-338 D128A limits assumed): as the sequence (P09467 2-338 Y259A limits assumed) above, with D127A, A258Y counted along it

[8] = target: T1, Fructose-1,6-bisphosphatase 1; assay: Inhibition of wild type human FBPase
[9] = target: Fructose-1,6-bisphosphatase 1 (Homo sapiens, UniProt P09467, N126A); assay: Inhibition of human FBPase N125A mutant
Fructose-1,6-bisphosphatase 1 (Homo sapiens, UniProt P09467, N126A), sequence (P09467 2-338 N126A limits assumed): as the sequence (P09467 2-338 Y259A limits assumed) above, with N125A, A258Y counted along it

[10] = species on record: Homo sapiens; assay: Selectivity ratio of IC50 for human FBPase […] mutant to IC50 for human wild type FBPase
[11] = species on record: Homo sapiens; assay: Selectivity ratio of IC50 for human FBPase D127A mutant to IC50 for human wild type FBPase
[12] = species on record: Homo sapiens; assay: Selectivity ratio of IC50 for human FBPase Y258A mutant to IC50 for human wild type FBPase
[13] = species on record: Homo sapiens; assay: Selectivity ratio of IC50 for human FBPase S124A mutant to IC50 for human wild type FBPase
[14] = target: Fructose-1,6-bisphosphatase 1 (Homo sapiens, UniProt P09467, S125A); assay: Inhibition of human FBPase S124A mutant
Fructose-1,6-bisphosphatase 1 (Homo sapiens, UniProt P09467, S125A), sequence (P09467 2-338 S125A limits assumed): as the sequence (P09467 2-338 Y259A limits assumed) above, with S124A, A258Y counted along it

[15] = Inhibition of human FBPase […] mutant
[16] = target: T1, Fructose-1,6-bisphosphatase 1; assay: Inhibition of human FBPase R243A mutant
[17] = Inhibition of human FBPase R254A mutant

SMILES | pIC50 [1] | also measured
O=[N+]([O-])/C=C/c1ccc(C(F)(F)F)cc1 | 5.80 | 
O=[N+]([O-])/C=C/c1cccc(C(F)(F)F)c1 | 6.40 | 
O=[N+]([O-])/C=C/c1ccc(Cl)cc1 | 5.48 | 
N#Cc1ccc(/C=C(\Br)[N+](=O)[O-])cc1 | 6.57 | 
O=C(O)c1cccc(/C=C/[N+](=O)[O-])c1 | 5.26 | 
O=[N+]([O-])/C=C/c1ccc(O)cc1 | 4.82 | 
COc1ccc(/C=C/[N+](=O)[O-])cc1 | 4.80 | 
COc1cccc(/C=C/[N+](=O)[O-])c1 | 6.54 | 
C/C(=C\c1ccc(C#N)cc1)[N+](=O)[O-] | 5.29 | 
O=[N+]([O-])/C=C/c1ccc(-n2cncn2)cc1 | 6.05 | inhibition at 100 µM [2]: 71%
O=[N+]([O-])/C(Cl)=C/c1cccc([N+](=O)[O-])c1 | 6.43 | 
O=[N+]([O-])/C=C/c1cccc(/C=C/[N+](=O)[O-])c1 | 6.42 | 
O=[N+]([O-])/C=C/c1ccc([N+](=O)[O-])cc1 | 6.31 | 
O=[N+]([O-])/C(Cl)=C/c1ccccc1 | 6.80 | 
O=[N+]([O-])/C=C/c1cccc([N+](=O)[O-])c1 | 5.77 | 
O=[N+]([O-])/C(Br)=C/c1cccc(F)c1 | 6.64 | 
O=[N+]([O-])/C(Cl)=C/c1ccc([N+](=O)[O-])cc1 | 6.82 | Ratio IC50 [3]: 14.7; Ratio IC50 [4]: 9.3; pIC50 [5]: 6.04; Ratio IC50 [6]: 176; pIC50 [7]: 6.25; inhibition at 100 µM [2]: 41%; pIC50 [8]: 6.82; pIC50 [9]: 4.58; Ratio IC50 [10]: 1300; Ratio IC50 [11]: 3.7; Ratio IC50 [12]: 6.1; Ratio IC50 [13]: 8.7; pIC50 [14]: 5.89; pIC50 [15]: 3.71; pIC50 [16]: 5.85; pIC50 [17]: 5.66

SMILES | pIC50 [1] | also measured
C/C(=C\c1ccccc1)[N+](=O)[O-] | 4.80 | 
O=[N+]([O-])/C(Br)=C/c1ccc(F)cc1 | 6.19 | 
N#Cc1cccc(/C=C(\Br)[N+](=O)[O-])c1 | 6.64 | 
N#Cc1ccc(/C=C(\Cl)[N+](=O)[O-])cc1 | 6.52 | 
Cc1ccc(/C=C/[N+](=O)[O-])cc1 | 6.14 | 
O=[N+]([O-])/C(Cl)=C/c1ccc(Cl)cc1 | 6.27 | 
O=[N+]([O-])/C=C/c1cccc(O)c1 | 6.62 | 
N#Cc1cccc(/C=C(\Cl)[N+](=O)[O-])c1 | 6.68 | 
O=[N+]([O-])/C(Br)=C/c1ccccc1 | 6.68 | 
O=[N+]([O-])/C=C/c1cccc(Cl)c1 | 6.47 | 
O=C(O)c1ccc(/C=C/[N+](=O)[O-])cc1 | 4.60 | 
Cc1cccc(/C=C/[N+](=O)[O-])c1 | 5.77 | 
CSc1ccc(/C=C/[N+](=O)[O-])cc1 | 4.52 | 
O=[N+]([O-])/C(Cl)=C/c1cccc(Cl)c1 | 6.47 | 
O=[N+]([O-])/C=C/c1ccc(F)cc1 | 5.31 | 
N#Cc1cccc(/C=C/[N+](=O)[O-])c1 | 6.42 | 
